Screening data from PubChem.
M5 ag: agonists of human muscarinic M5 receptor (CHRM5). activation, % at 3 µM. CHO-K1 hM5 cells, Fluo-8 calcium fluorescence; 0% DMSO wells, 100% maximal acetylcholine response. 360,000 compounds, 0.19% hits. AID 624037. P08912;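 active means activation above the run's mean over test compounds plus 3 SD, cut at about 23% in these data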;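 further: signal is peak over basal fluorescence ratio across the kinetic read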
M4 PAM: potentiates acetylcholine response at human M4 receptor. 360,000 compounds, 0.4% hits. activation, % at 3 µM. P08173. CHO-K1 hM4/Gqi5, Fluo-8 calcium fluorescence, ACh EC20; 0% = ACh EC20, 100% = maximal ACh;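 active means activation above its plate's cutoff, the mean activation of sample wells plus 3 SD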
Target sequence (P08173 whole entry, looked up): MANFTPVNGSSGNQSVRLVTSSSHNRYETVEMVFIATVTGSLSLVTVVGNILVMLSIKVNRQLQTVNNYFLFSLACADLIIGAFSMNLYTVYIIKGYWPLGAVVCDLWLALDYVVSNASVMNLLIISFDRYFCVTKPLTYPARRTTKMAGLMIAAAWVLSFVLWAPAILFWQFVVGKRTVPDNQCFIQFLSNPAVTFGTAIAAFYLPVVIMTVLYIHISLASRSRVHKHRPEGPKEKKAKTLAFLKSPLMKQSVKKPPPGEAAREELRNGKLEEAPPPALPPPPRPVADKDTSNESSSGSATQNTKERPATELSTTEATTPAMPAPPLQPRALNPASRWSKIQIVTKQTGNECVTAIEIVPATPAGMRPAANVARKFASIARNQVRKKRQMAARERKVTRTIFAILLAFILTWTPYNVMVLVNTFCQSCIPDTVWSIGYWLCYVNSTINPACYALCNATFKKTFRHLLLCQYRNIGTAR
M5 PAM: positive allosteric modulators of human muscarinic M5 receptor; CHO-K1 hM5, Fluo-8 calcium, ACh EC20 PAM; 0% = ACh EC20, 100% = ACh EC100; P08912; 360,000 compounds, 0.3% hits; activation, % at 3 µM;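 active means activation above the run cutoff, the mean activation of all test compounds plus 3 SD, cut at about 18% in these data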
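Assay system – human M5 receptor in CHO-K1 cells · Read-out – % activation, ACh-normalized · Technique – Fluo-8 calcium fluorescence · Dosing – single-point, 3 µM nominal · Incubation – Fluo-8 loading 80 min at 37 °C plus 30 min room temperature · Repeats – singlicate, one well per test compound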
M4 antag: CHRM4 antagonism in calcium assay; P08173; CHO-hM4 cells, ACh EC80, Fluo-8 calcium fluorescence; inhibition, % at 3 µM; 360,000 compounds, 0.73% hits;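 active means inhibition above its plate's cutoff, the mean inhibition of sample wells plus 3 SD, cut at about 27% in these data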
CHRM5 antagonist: antagonists of human muscarinic M5 receptor (CHRM5). P08912. 360,000 compounds, 0.59% hits. inhibition, % at 3 µM. CHO-hM5 cells, Fluo-8 calcium fluorescence, ACh EC80;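 active means inhibition above a per-plate cutoff, the mean of that plate's test compounds plus 3 SD, cut at about 27% in these data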
M4 ag: CHRM4 agonism in calcium assay; P08173; CHO-K1 hM4/Gqi5, Fluo-8 calcium fluorescence; vehicle 0%, full acetylcholine response 100%; activation, % at 3 µM; 360,000 compounds, 0.14% hits;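 active means activation above the run mean over all test wells plus 3 SD, cut at about 32% in these data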;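 further: peak over basal fluorescence ratio per well then scaled between controls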
Numbers stand for hits; – = inactive. Compounds with a hit are over-represented: about 1.8% of the library has one in this group of screens.

SMILES | M5 ag | M4 PAM | M5 PAM | M4 antag | CHRM5 antagonist | M4 ag
COC(=O)c1ccc(C(=O)OC)c(NC(=O)C2CC(=O)N(C3CCCC3)C2)c1 (centres undefined) | – | – | – | – | – | –
COc1ccc(N(CC(=O)NCc2ccccc2OC)S(=O)(=O)c2ccc(C)cc2)cc1Cl | – | – | – | – | – | –
COc1ccc(NC(=O)c2ccc3nc(C)sc3c2)cc1 | – | – | – | – | – | –
CC1CCCN(Cc2ccc(OCc3ccccc3)cc2)C1 (centres undefined) | – | – | – | 37 | – | –
O=C(CN1C(=O)NC2(CCCC2)C1=O)NNC(=O)c1ccc(Br)cc1 | – | 25 | – | – | – | –
CCN(CC(=O)Nc1cc(S(=O)(=O)N2CCOCC2)ccc1C)Cc1ccccc1 | – | – | – | – | – | –
COc1ccc(N2CCN(S(=O)(=O)c3c(C)nc4sccn4c3=O)CC2)cc1 | – | – | – | – | – | –
CCn1cc(CNC(=O)C2CCC(=O)N(Cc3ccccc3F)C2)cn1 (centres undefined) | – | – | – | – | – | –
COc1cc(C2NC(=O)NC(O)(C(F)(F)F)C2C(=O)c2cccs2)ccc1O (centres undefined) | – | – | – | – | – | –
Cc1ccc(-c2c[n+](CC(=O)N3c4ccccc4Sc4ccccc43)c3n2CCC3)cc1 | – | – | – | 99.0 | 99.6 | –
Oc1cccc(-c2ccc3nccn3c2)c1 | – | – | – | – | – | –
CCOC(=O)N1CCC(NC2CCCCCCC2)CC1 | – | – | – | 47.3 | – | –
COc1ccc(Cl)cc1NC(=O)CN(C)C(=O)c1cc(-c2ccncc2)nc2ccccc12 | – | – | – | – | 27.4 | 32.8
COCCNC(=O)C1CCCN(C(=O)COc2ccc(Cl)cc2Cl)CC1 (centres undefined) | – | – | – | – | – | –
C#Cc1cccc(Nc2nc(NCc3ccccc3)nc3ccsc23)c1 | – | – | – | 27.3 | – | –
CCCCCCSc1ccc([C@H]2N[C@@](C)(C(=O)OC)[C@H]3C(=O)N(CC)C(=O)[C@@H]23)cc1 | – | – | – | – | – | –
CN(C)CCOC(=O)C1(c2ccccc2)CCCC1 | – | – | – | 77.5 | 86.4 | –
CCOc1ccc(CN2CCC(Cc3ccccc3)CC2)cc1 | – | – | – | 26.5 | – | –
CCCCN(C(=O)C(C)Oc1ccc(Br)cc1)c1c(N)n(Cc2ccccc2)c(=O)[nH]c1=O (centres undefined) | – | – | – | – | – | –
COc1ccc(Nc2ncnc3c2cnn3-c2cccc(C)c2)cc1OC | – | – | – | – | – | –
Cc1cc(F)ccc1S(=O)(=O)N(CC(=O)N1CCOCC1)CC(=O)N1CCOCC1 | – | 25 | – | – | – | –
COc1ccc(C(=O)NNC(=S)NC(=O)c2ccc(OC)cc2)cc1 | – | – | – | – | – | 54.0
COc1ccc(C(=O)Nc2ccc(S(=O)(=O)N3CCc4ccccc43)cc2)cc1 | – | – | – | 41.5 | – | –
Cc1ccc(CNC(=O)c2ccc(N3CCC4(CC3)CC(c3ccccc3)=NO4)c(NC(=O)c3ccc(Cl)c([N+](=O)[O-])c3)c2)cc1 | – | – | – | – | – | –
CN(C)CCCNCCCNC(=O)c1ccccn1 | – | – | – | – | – | –
SMILES | M5 ag | M4 PAM | M5 PAM | M4 antag | CHRM5 antagonist | M4 ag
CCc1ccc(-c2nnn(CC(=O)N(C3CCCC3)C3CCS(=O)(=O)C3)n2)cc1 (centres undefined) | – | – | – | – | – | –
Cc1ccccc1CN1C(=O)Nc2ccccc2C(=O)N1C(C)(C)C | – | – | 50 | – | – | –
Cc1cc(NC(=O)c2cccc(S(=O)(=O)N3CCCCCC3)c2)no1 | – | – | – | – | – | –
OCC1OC(n2ccc3c(SCc4ccccc4)ncnc32)C(O)C1O (centres undefined) | – | – | – | – | – | –
CCC(=O)N[C@H]1C=C[C@H](CC(=O)OC)O[C@@H]1CO | – | – | – | – | – | –
COc1ccc(OC)c(NC(=O)C(=O)N/N=C(\C)CC(=O)Nc2ccc(Cl)cn2)c1 | – | – | – | – | – | –
